Shown are actives, neighbours in structure and some others; about 2.8% of the full set was active somewhere.
PP1 inh: PP1-alpha phosphatase inhibitors, primary screen, counter-screen for PP5 inhibitor project, biochemical, fluorescence, OMFP substrate, single point | hit rate 0.9% among 320,000 | Serine/threonine-protein phosphatase PP1-alpha catalytic subunit (Homo sapiens), P62136 | purified PP1alpha | inhibition, % at 6.7 µM;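 active = inhibition above the mean inhibition of all tested compounds plus 3 SD, computed separately for each screening campaign, cut at about 15% in these data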
AI-2 QS mod: Vibrio harveyi AI-2 quorum sensing modulators, primary screen, JMH597 strain, luminescence/OD600 ratio | AID 2094, 2009 | activity change, % at 7.5 µM | hit rate 0.4% among 300,000 | Vibrio harveyi JMH597 AI-2 luminescence/OD600 ratio, 9 h; active compounds read low; strain lacks LuxN and CqsS sensors; 0 = neutral-control median; in the data active = activity change below about -75%, passing the limit was not always enough;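 note: luminescence divided by OD600 gain over 9 h not by final OD600 alone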
p-CIP stab down: p/CIP-EGFP fusion destabilizers, primary screen, fluorescence, F442A cells; 16 h; decrease of EGFP signal, % at 10 µM; hit rate 0.01% among 290,000;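 active = EGFP signal decrease of at least 30% at 10 µM or well 3 SD below plate mean, unless failing retest; inactive = the rest, including hits failing retest or dose response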
UBC13 inh: UBC13 polyubiquitin chain formation inhibitors, primary screen, biochemical, TR-FRET, uHTS; inhibition, % at 20 µM; hit rate 0.47% among 330,000; in the data active = inhibition above about 45%, passing the limit was not always enough
T cruzi repl: inhibitors of intracellular T. cruzi growth, primary screen, luminescence, NIH3T3 host cells; AID 1885, 2009; inhibition, % (no concentration beside the values); hit rate 1.4% among 300,000; T. cruzi beta-gal in NIH3T3, 90 h;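 active = mean inhibition across valid replicates above about 55%, limit read from the data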;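 note: signal also drops with host cell toxicity which is not excluded here; 0% = plate median of DMSO wells and 100% = zero luminescence signal; higher percent means less beta-gal luminescence so fewer parasites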
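System – NIH/3T3 host cells with β-galactosidase reporter T. cruzi · Doses – single 50 nL compound addition per well in DMSO · Reagent – 5000 T. cruzi trypomastigotes/well · Medium – Low-serum DMEM with 2% FBS · Timing – ≥90 h infection period, 3 h prior cell attachment · Evaluation – parasite load inhibition, % · Technique – GalScreen luminescence, 60 min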
PP1 confirm: PP1 phosphatase inhibitors, confirmation, biochemical, fluorescence, OMFP substrate, triplicate. shares compounds with PP1 inh. purified PP1alpha. inhibition, % at 6.7 µM. hit rate 52% among 1,900;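 active = mean PP1 inhibition above a set limit taken from the earlier primary screen, cut at about 15% in these data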
PP5 counter: PP5 phosphatase inhibition by PP1 hits, confirmation, counter-screen for PP1 inhibitor project, biochemical, fluorescence, triplicate | AID 2360, 2010 | purified PP5c, OMFP fluorescence | inhibition, % at 6.7 µM | hit rate 4% among 1,900 | shares compounds with PP1 inh;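 active = mean PP5 inhibition over triplicate wells above about 9.5% taken from the earlier PP1 screen, limit read from the data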
Target sequence (P53041 whole entry, looked up): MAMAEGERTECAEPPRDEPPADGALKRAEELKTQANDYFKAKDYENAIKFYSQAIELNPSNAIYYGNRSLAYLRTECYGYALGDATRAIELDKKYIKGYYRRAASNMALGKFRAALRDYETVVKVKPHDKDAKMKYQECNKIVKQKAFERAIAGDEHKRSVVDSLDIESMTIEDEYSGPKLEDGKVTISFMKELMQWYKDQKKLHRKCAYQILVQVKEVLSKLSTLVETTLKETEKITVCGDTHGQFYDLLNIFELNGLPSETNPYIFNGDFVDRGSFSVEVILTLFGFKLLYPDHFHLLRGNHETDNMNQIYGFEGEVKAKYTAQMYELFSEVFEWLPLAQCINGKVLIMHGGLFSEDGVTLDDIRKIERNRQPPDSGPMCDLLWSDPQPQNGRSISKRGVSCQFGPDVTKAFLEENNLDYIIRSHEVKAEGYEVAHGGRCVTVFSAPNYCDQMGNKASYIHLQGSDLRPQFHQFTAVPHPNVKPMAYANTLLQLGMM
* = called active by the depositor; · = not tested or not shown.

SMILES	PP1 inh	AI-2 QS mod	p-CIP stab down	UBC13 inh	T cruzi repl	PP1 confirm	PP5 counter
Cc1cc(C)c(C)c(OCCOCCNCc2ccccc2)c1	1.0	14.2	-1.5	16.1	19.7	·	·
Cc1ccccc1Cc1ccc(Cl)nn1	-0.9	12.1	12.3	-2.5	5.9	·	·
O=C(O)CCC(=O)N1N=C(c2c(-c3ccccc3)c3cc(Cl)ccc3[nH]c2=O)CC1c1ccco1 (stereo unspecified)	3.2	25.9	0.9	-9.6	-10.1	·	·
Cc1sc2ncnc(SCc3ccc(C(=O)O)cc3)c2c1C	-1.6	18.0	-4.6	-3.1	0.8	·	·
O=C(C[N+]1(CC#Cc2ccccc2)CCCCC1)c1ccccc1	-0.1	19.4	-45.8	-3.4	22.0	·	·
Cc1cc(C2=NNC(=Nc3ccc(S(=O)(=O)N4CCOCC4)cc3)SC2)c(C)n1C	17.8*	13.6	-0.2	5.6	-3.6	-0.5	-3.1
CCN(Cc1ccccc1)S(=O)(=O)c1ccc(C(=O)Nc2nnc(C3CC3)o2)cc1	42.6*	59.6	-8.9	-22.0	48.8	34.1*	-3.9
CCOc1ccc(N=Nc2c(=O)[nH]n3c(=O)cc(C)[nH]c23)cc1	18.7*	27.6	-4.1	-305.8	11.1	6.5	-7.4
O=C(COC(=O)c1ccc2ncsc2c1)Nc1ccccc1Br	1.5	·	·	9.9	·	·	·
O=C(N/N=C/c1cccs1)c1cc(-c2ccc3ccccc3c2)n[nH]1	8.9	6.3	-10.2	-13.4	-21.7	·	·
COCCN(C(=S)Nc1cc(C)cc(C)c1)C(C)c1ccco1 (stereo unspecified)	-1.4	24.1	2.2	-2.5	-11.6	·	·
NC(=O)CC(NC(=O)Cc1ccc(Br)cc1)c1ccc(NCCOc2ccccc2)c([N+](=O)[O-])c1 (stereo unspecified)	19.9*	10.3	-12.4	-17.2	0.9	25.8*	-3.6
COc1ccc(C2C3C=CCC(c4cccc(-c5ccc(C)cc5)c4)C3C(=O)N2Cc2ccccc2)cc1Cl (stereo unspecified)	17.8*	6.0	-0.4	-3.2	14.0	-0.1	-5.9
N#Cc1ccc(-c2ccco2)nc1SCC(=O)c1ccc(Cl)cc1	26.2*	4.8	-19.7	-8.6	27.0	6.8	-3.1
COc1cccc(/C=N/NC(=O)c2[nH]c(C)c(C(=O)N/N=C/c3cccc(OC)c3O)c2C)c1O	24.7*	4.7	-0.3	-5.8	-12.6	28.2*	-2.5
Cc1[nH]c2ccccc2c1C(=O)C(C)OC(=O)C1CCC1 (stereo unspecified)	28.4*	4.8	·	1.0	-3.9	0.0	-1.4
CCOC(=O)c1c(C)[nH]c(C(=O)OCC(=O)NCc2ccccc2)c1C	·	·	·	-0.3	·	·	·
CCN1C(=O)[C@H]2[C@@H](c3ccc(-c4ccc5c(c4)OCO5)cc3)N[C@@](Cc3ccccc3)(C(=O)OC)[C@H]2C1=O	·	·	·	-6.9	·	·	·
Fc1ccccc1-c1ccc(/C=N/Nc2nc3ccccc3[nH]2)o1	17.8*	32.4	2.2	-16.8	29.0	17.8*	1.1
Cc1cccc(-c2cc3nc(-c4ccccc4)cc(=O)n3[nH]2)c1	22.7*	9.6	-2.1	6.1	-4.7	21.3*	2.8
O=c1[nH]c(C2CCN(S(=O)(=O)c3ccc(C(F)(F)F)cc3)CC2)nc2c1nnn2Cc1ccc(F)cc1	18.7*	14.8	-8.2	-0.4	17.4	5.2	5.3
O=C(CCN1CCCCC1c1cccnc1)NCc1ccccc1 (stereo unspecified)	-0.8	14.9	-16.5	-0.7	-2.0	·	·
Cc1ccc(C)c(N2CCN(C(=O)c3ccc(Cn4c(=S)[nH]c5ccc(N6CCOCC6)cc5c4=O)cc3)CC2)c1	30.4*	16.1	-15.9	12.0	75.2*	13.1	-1.6
CC(C)(C)C(=O)N1CCN(c2ccc([N+](=O)[O-])c(-n3nc(-c4ccccc4)c4ccccc4c3=O)c2)CC1	21.7*	26.4	-11.2	-9.7	27.8	11.2	4.7
CCOC(=O)N1CCN(C(=O)c2cc3c(s2)-c2ccccc2OC3)CC1	0.0	8.2	-11.1	20.5	7.4	·	·
